In PMC11400628 (Protein Science : A Publication of the Protein Society, 2024):
Residue numbers refer to the chain shown, from its start. Blank lines part the entries; values can stand above or below the molecule they belong to.

Columns and labels:
CaMKIIα W403L hub [1] = biological target: T1, CaMKIIα W403L hub (Homo sapiens, UniProt Q9UQM7, W403L); experiment: Surface plasmon resonance, immobilized CaMKIIα W403L hub; type: binding
T1 sequence (Q9UQM7 345-475 W403L): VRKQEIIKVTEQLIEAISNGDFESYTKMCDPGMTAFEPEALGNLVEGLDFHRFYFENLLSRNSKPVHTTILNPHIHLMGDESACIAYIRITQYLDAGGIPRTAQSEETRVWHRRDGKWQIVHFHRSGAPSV
How it was run: (§1)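 SPR at 25°C. Purified hub (WT or W403L) was amine-coupled to the sensor in 20 mM NaAc, pH 5. Test compound was injected as twofold dilutions in MES running buffer (20 mM MES, 150 mM NaCl, 1 mM DTT, pH 6), with blank and reference-surface subtraction. Equilibrium responses versus concentration were fitted to a 1:1 Langmuir isotherm for KD. Independent experiments: WT n = 3, W403L n = 2.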

CaMKIIα WT hub [2] = biological target: T2, CaMKIIα WT hub (Homo sapiens, UniProt Q9UQM7); experiment: Small-angle X-ray scattering, CaMKIIα WT hub; conditions: CaMKIIα WT hub 1.2–3.9 mg/mL; PIPA 200 μM, HOCPCA 1000 μM, 5-HDC 100 μM
T2 sequence (Q9UQM7 345-475): T1 sequence (Q9UQM7 345-475 W403L) with L59W

CaMKIIα 6x hub [3] = biological target: T3, CaMKIIα 6x hub (Homo sapiens, UniProt Q9UQM7, E355Q/F467M/I414M/I464H/T354N/T412N); experiment: Intrinsic tryptophan fluorescence assay; type: binding; conditions: pIC50, quenching of intrinsic tryptophan fluorescence, purified CaMKIIα 6x hub
T3 sequence (Q9UQM7 345-475 T354N/E355Q/T412N/I414M/I464H/F467M): T1 sequence (Q9UQM7 345-475 W403L) with T10N, E11Q, L59W, T68N, I70M, I120H, F123M
How it was run: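 Purified human CaMKIIα 6x hub (residues 345–475 with six stabilising mutations). Intrinsic Trp fluorescence was read at 25°C across a test compound series (e.g. 0.43–12.1 μM). Signals were background-corrected for compound in buffer, then normalised between hub alone and the high-concentration plateau. IC50 came from a variable-slope log(inhibitor)-response fit of pooled data, n = 3.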

CaMKIIα WT hub [4] = biological target: T2, CaMKIIα WT hub; experiment: Mass photometry, CaMKIIα WT hub; conditions: CaMKIIα WT hub 100–500 nM, incubated with 200 μM PIPA
CaMKIIα 6x hub [5] = biological target: T3, CaMKIIα 6x hub; experiment: Small-angle X-ray scattering, CaMKIIα 6x hub; conditions: CaMKIIα 6x hub 6.7 mg/mL, PIPA 200 μM
How it was run: (§2)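 SAXS. Purified hub constructs were buffer-exchanged by spin desalting into 20 mM MES, 150 mM NaCl, 1 mM DTT, pH 6.0, with or without 200 μM test compound, and measured as dilution series of 1–7 mg/mL protein at 20–22°C. Frames were radially averaged, buffer-subtracted and merged, scaled by concentration. Curves were fitted with dodecamer, tetradecamer, mixed or stacked-dodecamer models.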

CaMKIIα W403L hub [6] = biological target: T1, CaMKIIα W403L hub; experiment: Thermal shift assay; type: binding; conditions: DSF, mean ± SEM, n = 3
CaMKIIα W403L hub [7] = biological target: T1, CaMKIIα W403L hub; experiment: Mass photometry, CaMKIIα W403L hub; conditions: CaMKIIα W403L hub 100–500 nM, incubated with 200 μM PIPA
How it was run: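 Mass photometry. The instrument was calibrated with apoferritin, BSA and […]. Purified W403L hub (1.5 mg/mL) was incubated 90 min with 200 μM test compound, then desalted into MES buffer (20 mM MES, 150 mM NaCl, 1 mM DTT, pH 6.0) plus compound. It was diluted to 500, 200 and 100 nM and recorded for 60 s, with a buffer blank before each run. Single-molecule mass histograms were built.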

CaMKIIα WT hub [8] = biological target: T2, CaMKIIα WT hub; experiment: Surface plasmon resonance, immobilized CaMKIIα WT hub; type: binding
How it was run: as §1

CaMKIIα WT hub [9] = biological target: T2, CaMKIIα WT hub; experiment: Thermal shift assay; type: binding; conditions: for maximum ∆Tm: DSF, mean ± SEM, n = 3
CaMKIIα W403L hub [10] = biological target: T1, CaMKIIα W403L hub; experiment: Small-angle X-ray scattering, CaMKIIα W403L hub; conditions: CaMKIIα W403L hub 6.8 mg/mL, PIPA 200 μM
How it was run: as §2

CaMKIIα holoenzyme = CaMKIIα holoenzyme (Homo sapiens, UniProt Q9UQM7); experiment: ADP-Glo kinase assay, syntide-2 phosphorylation; type: biochemical; conditions: sub-maximal (30 nM) CaM; concentrations up to 5–10 mM
CaMKIIα holoenzyme, sequence (Q9UQM7 whole entry): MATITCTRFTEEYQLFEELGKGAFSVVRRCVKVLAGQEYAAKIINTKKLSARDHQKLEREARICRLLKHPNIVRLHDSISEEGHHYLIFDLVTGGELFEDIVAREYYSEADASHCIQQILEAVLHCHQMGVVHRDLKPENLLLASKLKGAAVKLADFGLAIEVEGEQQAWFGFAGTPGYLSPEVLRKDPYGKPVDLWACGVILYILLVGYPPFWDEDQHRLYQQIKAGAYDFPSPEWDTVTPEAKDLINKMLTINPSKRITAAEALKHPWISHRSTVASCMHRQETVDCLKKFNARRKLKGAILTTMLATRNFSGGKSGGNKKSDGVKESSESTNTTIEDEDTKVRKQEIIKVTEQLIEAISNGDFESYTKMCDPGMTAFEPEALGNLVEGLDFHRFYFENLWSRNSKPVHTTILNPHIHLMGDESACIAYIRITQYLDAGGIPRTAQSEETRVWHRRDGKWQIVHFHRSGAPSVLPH

GHB binding site = conditions: low-affinity; ref Wellendorph et al., 2009; cited from earlier work
[11] = biological target: human CaMKIIα W403L hub domain (human) (UniProt Q9UQM7); experiment: mass photometry
SAXS = biological target: the molecule itself; experiment: SAXS

- Kd (CaMKIIα W403L hub [1]): 2800 ± 130 nM
- self-association / oligomeric state of hub (SAXS) (CaMKIIα WT hub [2]): induced self‐association
- IC50 (CaMKIIα 6x hub [3]): 5010 nM
- self-association of hub (SAXS) (CaMKIIα 6x hub [5]): no self‐association was detected
- maximum ∆Tm (CaMKIIα W403L hub [6]): 24.5 ± 0.4 °C
- change in MW (mass photometry) (CaMKIIα W403L hub [7]): did not display any change in MW
- Kd (CaMKIIα WT hub [8]): 2900 ± 600 nM
- maximum ∆Tm (CaMKIIα WT hub [9]): 13.04 ± 0.09 °C
- maximum ∆Tm less compared to 5-HDC (CaMKIIα WT hub [9]; difference PIPA vs 5-HDC): 10.7 °C
- self-association of hub (SAXS) (CaMKIIα W403L hub [10]): no self‐association was detected
Molecule: O=C(O)Cc1cn2nc(-c3ccc(Cl)cc3)ccc2n1 [PIPA, 2‐(6‐(4‐chlorophenyl)imidazo[1,2‐b]pyridazine‐2‐yl)acetic acid]
- molecular weight species (mass photometry) (CaMKIIα WT hub [4]): displayed a shoulder on the main peak around 220 kDa as well as a much larger species at 372 kDa

Molecule: O=C(O)C1=CC(O)CC1 (stereo not shown) [HOCPCA, 3‐hydroxycyclopent‐1‐enecarboxylic acid, reference compound]
- effect on syntide-2 substrate phosphorylation (CaMKIIα holoenzyme): neither of the compounds affected substrate phosphorylation
- self-association / oligomeric state of hub (SAXS) (CaMKIIα WT hub [2]): not observed
- maximum ∆Tm (CaMKIIα W403L hub [6]): 15.2 ± 1.0 °C
- maximum ∆Tm (CaMKIIα WT hub [9]): 11.5 ± 0.6 °C

Molecule: CC(=O)O [acetate]
- effect on syntide-2 substrate phosphorylation (CaMKIIα holoenzyme): neither of the compounds affected substrate phosphorylation
- Ki (GHB binding site): > 100000 nM

- stoichiometry N [11]: 12
Molecule: human CaMKIIα W403L hub domain (from UniProt Q9UQM7 345-475) (domain or fragment)

B1: human CaMKIIα wild-type (WT) hub domain (domain or fragment, UniProt Q9UQM7 345-475, looked up)
chain: T1 sequence (Q9UQM7 345-475 W403L) with L59W
- stoichiometry N (SAXS): 12
